# Calls of active or inactive are those of the source. The calls are words filed in the database; no cut-off is given here.
# How the values were obtained:
# Mus musculus [1] = assay: Antiinflammatory activity in po dosed mouse assessed as inhibition of LPS-induced TNFalpha production administered 30 mins before LPS challenge measured after 1 hr by ELISA; assay type: functional; settings: read-out: ID50 (the source's name)
# Method in brief: (§1)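 Groups of five mice were used. ID50 came from a least-squares linear regression of % inhibition against log dose, with 95% confidence intervals by Fieller's theorem.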
# Blood [2] = assay: Antiinflammatory activity in human whole blood assessed as inhibition of LPS-induced TNFalpha production after 6 hrs by immunoassay; assay type: functional, tissue-based
# Method in brief: (§2)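 Values are the mean and SD of three to four determinations. IC50 came from a least-squares linear regression of % inhibition against log concentration, with 95% confidence intervals by Fieller's theorem.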
# Rattus norvegicus [3] = assay: Analgesic activity in po dosed heat-killed mycobacterium tuberculosis-induced rat arthritis model assessed as decrease in squeaking behavior after 72 hrs […]; assay type: functional; settings: read-out: ID50 (the source's name)
# [4] = target: T1, Mitogen-activated protein kinase 12 (Homo sapiens, UniProt P53778); assay: Inhibition of p38-gamma
# T1 sequence (P53778 whole entry): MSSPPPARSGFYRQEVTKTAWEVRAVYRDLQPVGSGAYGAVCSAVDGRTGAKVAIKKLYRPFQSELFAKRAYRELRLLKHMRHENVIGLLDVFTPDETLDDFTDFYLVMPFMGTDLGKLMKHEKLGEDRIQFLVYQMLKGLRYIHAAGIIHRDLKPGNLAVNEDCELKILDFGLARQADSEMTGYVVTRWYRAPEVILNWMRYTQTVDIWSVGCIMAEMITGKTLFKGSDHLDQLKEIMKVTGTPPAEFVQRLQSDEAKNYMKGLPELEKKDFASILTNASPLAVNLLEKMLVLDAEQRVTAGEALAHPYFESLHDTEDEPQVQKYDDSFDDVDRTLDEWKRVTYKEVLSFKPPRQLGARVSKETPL
# Method in brief: (§3)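 Kinase inhibition IC50 was the mean and SD of three to four determinations. It was derived by least-squares linear regression of % inhibition against log concentration, with 95% confidence intervals by Fieller's theorem.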
# Mus musculus [5] = assay: Antiinflammatory activity in po dosed mouse assessed as inhibition of LPS-induced IL1-beta production administered 2 hrs after LPS challenge; assay type: functional; settings: read-out: ID50 (the source's name); method in brief: as §1
# Blood [6] = assay: Antiinflammatory activity in human whole blood assessed as inhibition of LPS-induced IL-8 production after 6 hrs by immunoassay; assay type: functional, tissue-based; method in brief: as §2
# [7] = target: T2, Mitogen-activated protein kinase 13 (Homo sapiens, UniProt O15264); assay: Inhibition of p38delta; method in brief: as §3
# T2 sequence (O15264 whole entry): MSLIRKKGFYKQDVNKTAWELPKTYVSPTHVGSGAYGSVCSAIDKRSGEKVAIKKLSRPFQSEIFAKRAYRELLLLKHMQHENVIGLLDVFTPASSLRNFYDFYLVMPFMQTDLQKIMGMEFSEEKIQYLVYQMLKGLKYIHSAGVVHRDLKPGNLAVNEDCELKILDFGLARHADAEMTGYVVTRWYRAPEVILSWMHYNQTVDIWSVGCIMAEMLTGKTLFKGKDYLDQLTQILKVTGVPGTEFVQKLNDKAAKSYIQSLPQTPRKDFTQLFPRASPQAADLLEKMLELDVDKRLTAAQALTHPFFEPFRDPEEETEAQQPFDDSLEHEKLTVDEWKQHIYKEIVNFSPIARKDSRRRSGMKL
# Mus musculus [8] = assay: Antiinflammatory activity in po dosed mouse assessed as inhibition of LPS-induced IL-6 production; assay type: functional; settings: read-out: ID50 (the source's name); method in brief: as §1
# Rattus norvegicus [9] = assay: Antiarthritic activity in po dosed heat-killed mycobacterium tuberculosis-induced rat arthritis model assessed as decrease in paw volume administered BID for 7 days measured 24 hrs post last dose by plethysmometry; assay type: functional; settings: read-out: ID50 (the source's name)
# Method in brief: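 Adjuvant arthritis was established by day 18, and rats with injected-foot volume ≥2.75 mL were grouped to equal means. Test agents in 0.5% CMC were given orally at 5 mL/kg twice daily on days 18–24. Feet were measured by plethysmometer on days 18, 20, 23 and 25. The swelled-foot ratio (day 25/day 18, corrected by normal animals) gave % inhibition versus controls. n=5.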
# Blood [10] = assay: Antiinflammatory activity in human whole blood assessed as inhibition of LPS-induced IL1-beta production after 6 hrs by immunoassay; assay type: functional, tissue-based; method in brief: as §2
# [11] = target: T3, Mitogen-activated protein kinase 13 (Homo sapiens) (UniProt O15264); assay: Inhibition of p38delta at 10 uM
# T3 sequence (whole entry): T2 sequence (O15264 whole entry)
# [12] = target: Mitogen-activated protein kinase 14 (Homo sapiens, UniProt Q16539); assay: Inhibition of p38alpha; method in brief: as §3
# Mitogen-activated protein kinase 14, sequence (Q16539 whole entry): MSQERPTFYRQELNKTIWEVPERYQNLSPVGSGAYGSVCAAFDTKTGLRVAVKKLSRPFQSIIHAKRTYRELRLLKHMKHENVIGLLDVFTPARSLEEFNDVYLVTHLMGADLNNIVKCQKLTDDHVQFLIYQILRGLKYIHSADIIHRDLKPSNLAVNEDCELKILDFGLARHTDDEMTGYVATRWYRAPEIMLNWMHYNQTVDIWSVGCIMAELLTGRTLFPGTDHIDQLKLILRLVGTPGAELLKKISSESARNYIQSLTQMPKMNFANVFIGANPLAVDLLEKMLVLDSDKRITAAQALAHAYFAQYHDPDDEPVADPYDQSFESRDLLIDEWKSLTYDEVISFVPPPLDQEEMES
# [13] = target: T4, Mitogen-activated protein kinase 12 (Homo sapiens) (UniProt P53778); assay: Inhibition of p38-gamma at 10 uM
# T4 sequence (whole entry): T1 sequence (P53778 whole entry)
# Rattus norvegicus [14] = assay: Antiarthritic activity in po dosed heat-killed mycobacterium tuberculosis-induced rat arthritis model assessed as decrease in paw volume administered QD for 20 days measured on day 21 by plethysmometry; assay type: functional; settings: read-out: ID50 (the source's name)
# [15] = target: Mitogen-activated protein kinase 11 (Homo sapiens, UniProt Q15759); assay: Inhibition of p38beta; method in brief: as §3
# Mitogen-activated protein kinase 11, sequence (Q15759 whole entry): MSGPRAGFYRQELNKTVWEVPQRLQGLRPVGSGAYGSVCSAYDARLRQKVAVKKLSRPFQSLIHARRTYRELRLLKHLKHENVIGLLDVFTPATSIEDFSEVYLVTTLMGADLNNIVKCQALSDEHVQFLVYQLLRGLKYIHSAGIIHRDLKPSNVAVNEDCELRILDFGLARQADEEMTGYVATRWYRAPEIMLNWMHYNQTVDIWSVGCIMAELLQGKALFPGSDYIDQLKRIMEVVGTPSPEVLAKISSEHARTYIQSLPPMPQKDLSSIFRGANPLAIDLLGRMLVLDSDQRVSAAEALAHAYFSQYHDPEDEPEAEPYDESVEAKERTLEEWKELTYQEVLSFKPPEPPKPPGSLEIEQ
# Mus musculus [16] = species: Mus musculus; assay: Antiarthritic activity in DBA/1 mouse assessed as inhibition of collagen-induced arthritis; assay type: functional; settings: read-out: ID50 (the source's name); method in brief: as §1
# Blood [17] = assay: Antiinflammatory activity in human whole blood assessed as inhibition of LPS-induced IL-6 production after 6 hrs by immunoassay; assay type: functional, tissue-based; method in brief: as §2
# Mus musculus [18] = species: Mus musculus; assay: Antiarthritic activity in DBA/1 mouse assessed as inhibition of anti-collagen antibody-induced arthritis after 3 weeks; assay type: functional; settings: DBA/1, 504 h, read-out: ID50 (the source's name); method in brief: as §1
# Blood [19] = assay: Antiinflammatory activity in human whole blood assessed as inhibition of LPS-induced TNFalpha production at 1 uM after 6 hrs by immunoassay; assay type: functional
compound,measurement,setting,value
Fc1ccc(-c2[nH]cc(C3=CC4CCCCN4CC3)c2-c2ccncc2)cc1 (stereo not drawn),ED50,Mus musculus [1],2.27 mg/kg
same,IC50,Blood [2],310 nM
Fc1ccc(-c2[nH]cc(C3=C[C@@H]4CCCN4CC3)c2-c2ccncc2)cc1,ED50,Rattus norvegicus [3],2.9 mg/kg
same,IC50,[4],> 10000 nM
same,ED50,Mus musculus [5],8.63 mg/kg
same,IC50,Blood [6],16 nM
same,IC50,[7],> 10000 nM
same,ED50,Mus musculus [8],0.11 mg/kg
same,ED50,Rattus norvegicus [9],4.9 mg/kg
same,IC50,Blood [10],20 nM
same,inhibition,[11],inactive
same,IC50,[12],34 nM
same,inhibition,[13],inactive
same,ED50,Rattus norvegicus [14],3.1 mg/kg
same,ED50,Mus musculus [1],0.93 mg/kg
same,IC50,[15],572 nM
same,IC50,Blood [2],26 nM
same,ED50,Mus musculus [16],2.38 mg/kg
same,IC50,Blood [17],880 nM
same,ED50,Mus musculus [18],2.22 mg/kg
Fc1ccc(-c2[nH]cc(C3=CCN4CCCCC4C3)c2-c2ccncc2)cc1 (stereo not drawn),ED50,Mus musculus [1],3.55 mg/kg
same,IC50,Blood [2],810 nM
Fc1ccc(-c2[nH]cc(C3=C[C@H]4CCCN4CC3)c2-c2ccncc2)cc1,ED50,Mus musculus [1],6.59 mg/kg
same,inhibition at 1 µM,Blood [19],49%
Fc1ccc(-c2[nH]cc(C3=CC4CCCN4CC3)c2-c2ccncc2)cc1 (stereo not drawn),ED50,Mus musculus [1],1.09 mg/kg
same,IC50,Blood [2],42 nM
Fc1ccc(-c2[nH]cc(C3=CCN4CCCC4C3)c2-c2ccncc2)cc1 (stereo not drawn),ED50,Mus musculus [1],2.85 mg/kg
same,IC50,Blood [2],600 nM
